Source: PubChem (several laboratories)
Hits are enriched below; roughly 9.2% of the tested compounds scored in any of these assays.
Dynein transport – blocks dynein driven cargo transport along microtubules. 3617.4 mouse cells, GR-EGFP nuclear translocation imaging; test concentration mostly 20 µM; stimulated with dexamethasone, 1 µM; hits give low values. z-score, hits read low. 220,000 compounds, 0.47% hits. AID 1381;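 active = plate z-score of nuclear minus cytoplasmic receptor signal below a set negative limit, without overly bright fluorescence or cell loss, cut at about -3.5 in these data, passing the limit was not always enough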;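 also: z-score of nuclear minus cytoplasmic ring GR-EGFP intensity difference per well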
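Buffer or medium: tet-free medium with charcoal-stripped serum / Also added: dexamethasone agonist, 1.0 µM final, for 30 min / Timing: induction 48 h, compound 1 h, agonist 30 min / Measured by: high-content fluorescence imaging after fixation / Read-out: nuclear-to-cytoplasmic GR-EGFP distribution per well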
Autophagy HCS – alters autophagy in cells. MEF GFP-LC3 puncta imaging; test concentration mostly 10 µM. calls only at 10 µM (by protocol). 190,000 compounds, 0.98% hits. AID 463193;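 active = percentage of spot-positive cells more than 3 SD above its plate mean, without a fluorescence outlier flag or 80% toxicity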
PTEN del growth – PTEN-deleted cell growth suppression; HCT116 PTEN-null viability, CellTiter-Glo, 60 h; hits give low values; viability, % at 10 µM; 140,000 compounds, 1.2% hits; AID 827;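 active = viability at or below a set limit, 4 SD under the median of all tested compounds, cut at about 3.7% in these data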;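 also: PTEN knockout HCT116 line with beta catenin targeted HCT116 as companion control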
L major viab – reduces viability of Leishmania major promastigotes; 200,000 compounds, 9% hits; resazurin fluorescence viability; inhibition, % at 10 µM; AID 1063; in the data active = inhibition above about 50%;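 also: promastigotes grown with compound for 44 hours at 28 °C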
HCT116 bCat-KO – beta-catenin-lacking colon tumor cell growth suppression; viability, % at 10 µM; 140,000 compounds, 1.5% hits; HCT116 beta-catenin knockout viability, CellTiter-Glo, 60 h; hits give low values;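 active = viability at or under a set limit, the compound median less 4 SD, cut at about 6% in these data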
Hits are given with their value; - = inactive; . = no result given; + = active, no number.

SMILES	Dynein transport	Autophagy HCS	PTEN del growth	L major viab	HCT116 bCat-KO
COC(=O)c1ccc(CN2CCCC(CCC(=O)NCc3ccc(C)o3)C2)cc1 (stereo not drawn)	-	-	.	76.9	.
COc1cc2c(cc1NC(=O)CSc1nnc(Cc3cccs3)n1Cc1ccco1)oc1ccccc12	-	-	-	91	-
COc1ccc(/C=C\C(=O)c2c(O)ccc3c(C)cc(=O)oc23)cc1	-	-	-	100	-
CCCc1cc(=O)[nH]c(SCc2nc3ccc([N+](=O)[O-])cc3[nH]2)n1	-	-	-	-	-
O=C(Nc1cccn(Cc2c(F)cccc2Cl)c1=O)NC1CCCCC1	-	-	.	80	.
O=C(N/N=C1\C/C(=N\NC(=O)c2ccncc2)c2ccccc21)c1ccncc1	-	-	.	73	.
Cn1c(=NC(=O)COc2ccccc2)sc2ccccc21	-	-	.	-	.
C(=C\c1nc(N2CCCC2)c2ccccc2n1)/c1ccccc1	-	-	2.2	71	1.8
COc1ccc(/C=C/C(=O)NCCN2CCOCC2)cc1OC	-	-	.	-	.
CN(C)CCCNc1ncc(C(F)(F)F)cc1Cl	-	-	.	-	.
CCCCN(CC)Cc1ccc(CNC(=S)Nc2ccccc2F)o1	-	-	.	-	.
COc1ccc2oc(C(=O)c3ccccc3)c(NC(=O)CN3CCN(C)CC3)c2c1	-	+	1.6	98	1.4
CNc1ccc(Br)cc(C(=O)/C=C/c2ccc3c(c2)OCO3)c1=O	-	-	-	72	-
COc1ccc(NC(=O)Nc2ccc(Cc3ccncc3)cc2)cc1OC	-	-	-	96	-
Cc1ccc(S(=O)(=O)N(CC(=O)NCCSCc2ccco2)c2cc(C)ccc2C)cc1	-	-	.	100	.
Cc1nc2ccccc2n1/N=C/c1ccc([N+](=O)[O-])s1	-	-	1.7	100.4	1.5
CC(=O)c1ccc(NC(=O)NCc2ccc(F)cc2)cc1	-	-	.	-	.
COCCNC(=O)C(c1ccncc1)N(C(=O)c1sc(C)nc1C)c1cccc(C)c1 (stereo not drawn)	-	-	.	-	.
CCCCCNCC(=O)Nc1cccc(C(=O)Nc2cccc(C(F)(F)F)c2)c1	-	-	.	-	.
Cn1c(-c2ccc(F)cc2)cnc1NCc1cccc(F)c1	-	-	-	77.8	-
COc1cccc(CC2CC(=O)N(c3ccc4c(C)cc(=O)oc4c3)C2=O)c1 (stereo not drawn)	-	-	.	-	.
C#CC[N+](C)(C)CCCCCCCC	-	-	-	-	-
COc1ccc(CCNc2cc(N3CCN(C(=O)c4ccccc4F)CC3)ccc2[N+](=O)[O-])cc1OC	-	+	-	-	-
C/C(=N/NC(=O)c1cnccn1)c1cccs1	-	-	-	-	-
Cc1cccc(C2(c3cccc(C)c3)CC2C(=O)NCC2CCCO2)c1 (stereo not drawn)	-	-	-	-	-
SMILES	Dynein transport	Autophagy HCS	PTEN del growth	L major viab	HCT116 bCat-KO
O=C(Cn1ncc2c(=O)oc3ccccc3c21)Nc1nc2ccccc2s1	-	-	-	-	-
Cc1nnc(SCC(=O)c2cc(C)n(-c3ccc4c(c3)OCO4)c2C)s1	-	-	-	60.8	-
O=C(/C=C/c1ccccc1)CC(O)(c1ccccc1)C(F)(F)C(F)F (stereo not drawn)	-	-	.	100	2.8
O=Cc1ccnc(-c2ccc(OC(=O)c3ccco3)cc2)n1	-	-	.	-	.
O=C(NCc1ccccc1)c1noc2c1CCCCC2	-	+	-	-	-
Cc1nc(C(=O)NC(C)C)nn1-c1cc(Cl)cc(Cl)c1	-	-	.	-	.
CCOC(=O)c1sc2nc(NC(=O)C3CC3)sc2c1C	-	-	-	-	-
O=C(NC1CCCCC1)c1cnn2c(C(F)(F)F)cc(-c3ccco3)nc12	-	-	-	-	-
CC(C)CCN1CCN(Cc2ccc(C#CCCO)cc2)CC1CCO (stereo not drawn)	-	-	.	-	.
CCn1c(SCC(=O)N2c3ccccc3CC2C)nnc1-c1ccco1 (stereo not drawn)	-	-	.	-	.
Cc1ccc(S(=O)(=O)Nc2ccccc2CNc2ncc(Br)cc2Br)cc1	-	-	-	100	-
COc1cnc(-c2ccccn2)nc1Oc1ccccc1Cl	.	-	-	-	-
O=C(Nc1nc(-c2ccccn2)cs1)C1CC(=O)N(c2ccc3c(c2)OCCO3)C1 (stereo not drawn)	-	-	-	100	-
CCc1cccc2c(C(=O)COC(=O)c3ccc([N+](=O)[O-])s3)c[nH]c12	-	-	-	100	-
CN(C)S(=O)(=O)c1cc(NC(=O)CN2CCN(c3ccccc3F)CC2)ccc1Cl	-	-	.	-	.
COc1ccc(-c2cc(=O)oc3cc(OC(=O)C4CCCCC4)c(Cl)cc23)cc1	-	-	-	-	-
CC1CCc2c(C(=O)N3CCN(S(=O)(=O)c4cccs4)CC3)csc2C1 (stereo not drawn)	-	-	-	-	-
O=C(Nc1ccc(F)cc1)N1CCN(C/C=C/c2ccccc2)CC1	-	-	-	-	-
CCCCc1nnc(NC(=O)CSc2nc(=O)cc(N)n2-c2cccc(C)c2)s1	-	-	-	-	-
O=C(O)c1[nH]c2ccc(Br)cc2c1CCN1C(=O)c2cccc([N+](=O)[O-])c2C1=O	-	.	.	.	.
O=C(CCNC(=O)c1ccccc1)OCC(=O)c1ccccc1	-	-	.	-	.
CC(=O)Oc1ccc(-c2csc(Nc3ccc(S(N)(=O)=O)cc3)n2)cc1	-	-	.	55	.
CC(C)Oc1ccc(C(CC(=O)NCc2ccco2)c2ccccc2)cc1 (stereo not drawn)	-	-	-	67.2	-
C(=C\c1ccccc1)/CSc1nnc(-c2cnccn2)n1Cc1ccco1	-	-	-	100	-
COc1cccc(C(=O)Nc2cccc(NC(C)=O)c2)c1	-	-	-	-	-
SMILES	Dynein transport	Autophagy HCS	PTEN del growth	L major viab	HCT116 bCat-KO
N#Cc1c(NCCN)nc(-c2ccco2)c2c1CCCC2	-	-	-	100	-
Cc1cc(Nc2ccccc2)nc(NCc2ccccc2)n1	-	-	-	100	-
O=C(NCc1ccco1)C1CCC(CNS(=O)(=O)c2cccc3cccnc23)CC1 (stereo not drawn)	-	-	-	-	-
O=C(Nc1ccccc1N1CCCC1)c1ccc([N+](=O)[O-])cc1Cl	-	-	.	-	.
CCOC(=O)Nc1ccc2nc(Sc3ccc(Cl)cc3)sc2c1	-	.	.	.	.
CCNCc1cc(OCC)c(OCC(=O)NCCc2ccccc2)cc1Cl	-	-	-	99.0	-
CCOC(=O)C1CCN(Cc2cnc(Oc3ccc(Cl)cc3C)s2)CC1	-	-	-	90.0	-
CCC(C)(C)NC(=O)CN(C(=O)CCC(=O)Nc1ccccn1)c1ccc(F)c(Cl)c1	-	-	-	90	-
Cc1cc(NC(=O)Cc2ccccc2)c2ccccc2n1	-	-	.	-	.
Cc1onc(-c2ccccc2)c1C(=O)N/N=C/c1ccc([N+](=O)[O-])s1	-	-	2.6	100	2.9
O=C(COc1ccc2c(c1)CCC2)N1CCc2ccccc21	-	-	-	52	-
CCOc1ccc(CN2CCN(Cc3nc(C(C)C)cs3)CC2CCO)cc1 (stereo not drawn)	-	-	.	81.1	.
O=C(c1ccccc1F)N1CCN(c2ccc([N+](=O)[O-])c3ncccc23)CC1	-	-	-	-	-
CC(C)NCC(O)COCCOc1ccc(Br)cc1 (stereo not drawn)	-	-	-	-	-
O=C(c1ccc(Sc2ccc(F)cc2)c([N+](=O)[O-])c1)N1CCOCC1	-	-	.	-	.
Cc1oc(-c2cccc(F)c2)nc1CN(Cc1ccccc1)C[C@@H]1CCC(=O)N1	-	-	.	59	.
Cn1c(=O)c2[nH]c(N=Nc3ccc(N)cc3N)nc2n(C)c1=O	-	.	.	.	.
